{
  "source": "ChEMBL document CHEMBL1144813",
  "about": "“4'-Methyl-4,5'-bithiazole-based correctors of defective delta F508-CFTR cellular processing” (Bioorg Med Chem Lett, 2008)",
  "format_in_all_cases": "cell-based",
  "key": {"[1]": {"biological_target": "Cystic fibrosis transmembrane conductance regulator (Homo sapiens, UniProt P13569, F508DEL)", "sequence (P13569 as listed by the source)": "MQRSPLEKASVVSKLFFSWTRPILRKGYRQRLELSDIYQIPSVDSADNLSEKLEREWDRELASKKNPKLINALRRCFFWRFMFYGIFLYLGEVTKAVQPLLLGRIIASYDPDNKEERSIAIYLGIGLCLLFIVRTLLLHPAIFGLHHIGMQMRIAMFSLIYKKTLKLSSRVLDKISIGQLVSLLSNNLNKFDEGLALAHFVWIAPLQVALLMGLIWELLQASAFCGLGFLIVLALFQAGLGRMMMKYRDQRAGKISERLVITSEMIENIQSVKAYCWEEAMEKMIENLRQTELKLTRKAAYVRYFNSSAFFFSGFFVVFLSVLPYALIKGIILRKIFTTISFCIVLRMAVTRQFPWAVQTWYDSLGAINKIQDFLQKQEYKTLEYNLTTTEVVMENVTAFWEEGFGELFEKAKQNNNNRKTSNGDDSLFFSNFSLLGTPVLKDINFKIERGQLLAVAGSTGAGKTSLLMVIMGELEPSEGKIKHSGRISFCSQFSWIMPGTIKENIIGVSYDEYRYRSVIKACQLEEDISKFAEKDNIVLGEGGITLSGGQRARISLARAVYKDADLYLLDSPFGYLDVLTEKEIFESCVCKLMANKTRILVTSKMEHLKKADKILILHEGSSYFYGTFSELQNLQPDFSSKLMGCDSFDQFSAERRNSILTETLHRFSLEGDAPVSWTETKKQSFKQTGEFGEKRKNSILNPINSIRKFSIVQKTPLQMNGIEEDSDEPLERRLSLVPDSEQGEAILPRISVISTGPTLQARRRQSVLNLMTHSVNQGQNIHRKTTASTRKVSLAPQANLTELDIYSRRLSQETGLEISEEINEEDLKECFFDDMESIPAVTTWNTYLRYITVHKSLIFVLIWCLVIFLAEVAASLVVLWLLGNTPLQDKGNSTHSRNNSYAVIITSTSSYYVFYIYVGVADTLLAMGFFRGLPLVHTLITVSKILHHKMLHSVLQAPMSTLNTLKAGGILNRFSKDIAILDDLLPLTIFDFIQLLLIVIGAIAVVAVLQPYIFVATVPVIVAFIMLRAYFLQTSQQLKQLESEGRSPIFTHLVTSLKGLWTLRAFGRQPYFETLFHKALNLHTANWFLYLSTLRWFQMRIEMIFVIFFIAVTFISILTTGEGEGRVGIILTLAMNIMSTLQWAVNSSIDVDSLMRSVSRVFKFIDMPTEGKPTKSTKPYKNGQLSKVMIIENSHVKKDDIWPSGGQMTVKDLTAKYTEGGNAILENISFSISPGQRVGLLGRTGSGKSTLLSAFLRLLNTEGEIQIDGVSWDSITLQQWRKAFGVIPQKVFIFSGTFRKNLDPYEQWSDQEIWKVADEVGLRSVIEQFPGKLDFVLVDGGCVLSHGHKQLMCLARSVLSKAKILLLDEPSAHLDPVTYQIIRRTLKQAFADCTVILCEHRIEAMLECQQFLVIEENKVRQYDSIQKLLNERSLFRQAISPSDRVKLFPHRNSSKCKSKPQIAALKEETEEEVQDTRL", "assay": "Corrector activity at human CFTR deltaF508 mutant expressed in FRT cells assessed as iodide influx", "settings": "read-out: Kd", "summary_of_the_method": "(§1)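 FRT epithelial cells stably co-expressing human ΔF508-CFTR and halide sensor YFP-H148Q/I152L; grown 24 h at 37°C, then 20 h with compound. PBS wash, then forskolin 20 μM plus genistein 50 μM for 20 min. Fluorescence read 2 s baseline, then 12 s after iodide-substituted PBS addition; influx rate from exponential fit of final 11.5 s, normalized to initial fluorescence; DMSO vehicle negative control.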"}, "[2]": {"system": "Cystic fibrosis transmembrane conductance regulator (Homo sapiens), P13569 [F508del]", "sequence (P13569 as listed by the source)": "as above", "assay": "Corrector activity at human CFTR deltaF508 mutant expressed in FRT cells assessed as iodide influx at 10 uM", "summary_of_the_method": "as §1"}, "[3]": {"system": "Cystic fibrosis transmembrane conductance regulator (Homo sapiens), P13569 [F508del]", "assay": "Corrector activity at human CFTR deltaF508 mutant expressed in FRT cells assessed as iodide influx at 25 uM", "summary_of_the_method": "as §1"}},
  "note": "Activity calls are given as the source filed them. The rule behind the calls is not given here.",
  "data": [
    {"compound": "Cc1ccc(Nc2nc(-c3sc(NC(=O)c4ccc(Cl)cc4)nc3C)cs2)cc1", "values": [
      {"measurement": "EC50", "setting": "[1]", "result": 1100, "unit": "nM"}
    ]},
    {"compound": "COc1c(Cl)cccc1Nc1nc(-c2sc(NC(=O)c3ccccc3)nc2C)cs1", "values": [
      {"measurement": "Activity", "setting": "[2]", "result": "Active"},
      {"measurement": "Activity", "setting": "[3]", "result": "Active"}
    ]},
    {"compound": "CCCCCCC(=O)Nc1nc(C)c(-c2csc(Nc3cc(OC)ccc3OC)n2)s1", "values": [
      {"measurement": "EC50", "setting": "[1]", "result": 1100, "unit": "nM"}
    ]},
    {"compound": "COc1ccc(Cl)cc1Nc1nc(-c2sc(NC(=O)C(C)(C)C)nc2C)cs1", "values": [
      {"measurement": "EC50", "setting": "[1]", "result": 700, "unit": "nM"}
    ]},
    {"compound": "COc1ccc(OC)c(Nc2nc(-c3sc(NC(=O)c4ccc(Cl)cc4)nc3C)cs2)c1", "values": [
      {"measurement": "EC50", "setting": "[1]", "result": 1100, "unit": "nM"}
    ]},
    {"compound": "COc1ccc(Cl)cc1Nc1nc(-c2sc(NC(=O)c3ccccc3)nc2C)cs1", "values": [
      {"measurement": "Activity", "setting": "[2]", "result": "Active"},
      {"measurement": "Activity", "setting": "[3]", "result": "Active"},
      {"measurement": "EC50", "setting": "[1]", "result": 900, "unit": "nM"}
    ]},
    {"compound": "CCOc1ccccc1Nc1nc(-c2sc(NC(=O)C(C)(C)C)nc2C)cs1", "values": [
      {"measurement": "EC50", "setting": "[1]", "result": 800, "unit": "nM"}
    ]},
    {"compound": "Cc1nc(NC(=O)c2ccccc2)sc1-c1csc(Nc2cccc(Cl)c2Cl)n1", "values": [
      {"measurement": "Activity", "setting": "[2]", "result": "Active"},
      {"measurement": "Activity", "setting": "[3]", "result": "Active"}
    ]},
    {"compound": "Cc1nc(NC(=O)c2ccc([N+](=O)[O-])cc2)sc1-c1csc(Nc2ccc(Cl)cc2)n1", "values": [
      {"measurement": "EC50", "setting": "[1]", "result": 800, "unit": "nM"}
    ]},
    {"compound": "Cc1nc(NC(=O)c2ccc(Cl)cc2)sc1-c1csc(Nc2ccc(Cl)cc2)n1", "values": [
      {"measurement": "EC50", "setting": "[1]", "result": 1100, "unit": "nM"}
    ]}
  ]
}
